Values after ≈ are worked out from the molar mass of the structure shown.

One may read the MIC as the smallest concentration in the dilution series that meets the test's criterion for growth inhibition. Read a low MIC as inhibition by little substance.

The test system of test [1] is Aspergillus niger. Description: Antifungal activity against Aspergillus niger after 12 to 18 hrs by broth microdilution method. It counts as functional. An outline of the steps: (§1)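 Clinical isolate from a medical college microbiology department, subcultured on Sabouraud dextrose agar at 37 °C for 48–72 h. Liquid culture was grown in yeast/peptone/D-glucose medium for 12–18 h at 37 °C, then diluted by OD600 to 10⁴ cfu/100 per well. Compounds were made as a 10 mg/ml DMSO stock and a 1 mg/ml methanol working solution. Twofold serial dilutions ran across 10 wells, in triplicate, per NCCLS micro-well dilution. MIC was the lowest concentration with no visible growth.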
In general terms: Broth dilution looks for growth in wells or tubes with falling amounts of substance.

Test [2] deals with Candida albicans. Description: Antifungal activity against Candida albicans after 12 to 18 hrs by broth microdilution method. It counts as functional. In a few lines:
as §1

Test [3] concerns Aspergillus niger. Description: Antifungal activity against Aspergillus niger after 12 to 18 hrs by micro-well dilution method. It counts as functional. An outline of the steps:
(§2)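 Broth micro-well dilution per NCCLS, in triplicate. Compounds were stocked at 10 mg/ml in DMSO and diluted to a 1 mg/ml working solution in methanol. Two-fold serial dilutions ran across 10 wells of medium. Clinical isolates were subcultured on Sabouraud dextrose agar at 37 °C for 48-72 h. Cultures were grown in yeast/peptone/D-glucose medium for 12-18 h at 37 °C and sized by OD600 to 10⁴ cfu per well. MIC is the lowest concentration with no visible growth. Amphotericin-B and nystatin served as reference drugs.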

Test [4] deals with Bacillus subtilis. The test can be described thus: Antimicrobial activity against Bacillus subtilis after 12 to 18 hrs by micro-well dilution method. It counts as functional. In a few lines: (§3)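 Clinical isolates were tested by broth micro-well dilution per NCCLS, in triplicate. Stocks were 10 mg/ml in DMSO, with a 1 mg/ml working solution in methanol. Two-fold serial dilutions ran across 10 wells. Cultures were grown to log phase in Luria Bertani or nutrient broth for 12-18 h at 37 °C and adjusted by OD600 to 10⁷ cfu per well. MIC is the lowest concentration preventing visible growth. Ampicillin and kanamycin served as reference drugs.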

Test [5] has as its system Salmonella typhimurium. Description: Antimicrobial activity against Salmonella typhimurium after 12 to 18 hrs by micro-well dilution method. In kind it is functional, Salmonella enterica subsp. enterica serovar Typhimurium. Conditions: Salmonella enterica. An outline of the steps: as §3
Test [6] concerns Pseudomonas aeruginosa. Description: Antimicrobial activity against Pseudomonas aeruginosa after 12 to 18 hrs by micro-well dilution method. In kind it is functional. An outline of the steps: as §3
Test [7] concerns Staphylococcus aureus. The test can be described thus: Antimicrobial activity against Staphylococcus aureus after 12 to 18 hrs by micro-well dilution method. It counts as functional. An outline of the steps:
as §3

For test [8], the system named is Candida albicans. The test can be described thus: Antifungal activity against Candida albicans after 12 to 18 hrs by micro-well dilution method. In kind it is functional. An outline of the steps:
as §2

NYSTATIN: the MIC in test [1] and in test [2] was 7.81 µg/mL each time.

With `O=C(CC(c1ccccc1)S(=O)(=O)c1ccccc1)c1ccccc1` (stereo not drawn), the MIC in test [3] was 7.81 µg/mL (≈ 22.3 µM); in test [4], 31.2 µg/mL (≈ 89.2 µM); in test [5], 1.95 µg/mL (≈ 5.56 µM); in test [6] it was 125 µg/mL (≈ 357 µM); in test [7], 62.5 µg/mL (≈ 178 µM); in test [8], 3.9 µg/mL (≈ 11.1 µM).

For `COc1ccc(C(CC(=O)CC(c2ccc(OC)cc2)S(=O)(=O)c2ccccc2)S(=O)(=O)c2ccccc2)cc1` (stereo not drawn), the MIC in test [3] turned out to be 125 µg/mL (≈ 216 µM); in test [4] it was 31.2 µg/mL (≈ 54 µM); in test [5], 62.5 µg/mL (≈ 108 µM); in test [6], 125 µg/mL (≈ 216 µM); in test [7], 250 µg/mL (≈ 432 µM); in test [8] it was 125 µg/mL (≈ 216 µM).

Take `O=C(CC(c1ccc(Cl)cc1)S(=O)(=O)c1ccccc1)c1ccccc1` (stereo not drawn): the MIC in test [3] came out at 125 µg/mL (≈ 325 µM); in test [4] it was 62.5 µg/mL (≈ 162 µM); in test [5] it was 125 µg/mL (≈ 325 µM); in test [6], 62.5 µg/mL (≈ 162 µM); in test [7], 125 µg/mL (≈ 325 µM); in test [8], 1.95 µg/mL (≈ 5.07 µM).

As to `NC[C@H]1O[C@H](O[C@H]2[C@H](O)[C@@H](O[C@H]3O[C@H](CO)[C@@H](O)[C@H](N)[C@H]3O)[C@H](N)C[C@@H]2N)[C@H](O)[C@@H](O)[C@@H]1O` [KANAMYCIN], the MIC in test [4] turned out to be 7.81 µg/mL (≈ 16.1 µM); in test [5], 15.6 µg/mL (≈ 32.2 µM); in test [6], 250 µg/mL (≈ 516 µM); in test [7] it was 500 µg/mL (≈ 1030 µM).

As to `CC1(C)S[C@@H]2[C@H](NC(=O)[C@H](N)c3ccccc3)C(=O)N2[C@H]1C(=O)O` [AMPICILLIN], the MIC in test [4] turned out to be 250 µg/mL (≈ 715 µM); in test [5] it was 125 µg/mL (≈ 358 µM); in test [6], 125 µg/mL (≈ 358 µM); in test [7], 500 µg/mL (≈ 1430 µM).

As for `COc1cc(C(CC(=O)c2ccc(Br)cc2)S(=O)(=O)c2ccccc2)cc(OC)c1OC` (stereo not drawn), the MIC in test [3] was 7.81 µg/mL (≈ 15 µM); in test [4], 31.2 µg/mL (≈ 60.2 µM); in test [5] it was 1.95 µg/mL (≈ 3.75 µM); in test [6], 125 µg/mL (≈ 241 µM); in test [7], 125 µg/mL (≈ 241 µM); in test [8] it was 3.9 µg/mL (≈ 7.51 µM).

Regarding `O=C(CC(c1cccc([N+](=O)[O-])c1)S(=O)(=O)c1ccccc1)c1ccc(Cl)cc1` (stereo not drawn), the MIC is 62.5 µg/mL (≈ 145 µM) in test [3]; 62.5 µg/mL (≈ 145 µM) in test [4]; 62.5 µg/mL (≈ 145 µM) in test [5]; 62.5 µg/mL (≈ 145 µM) in test [6]; 125 µg/mL (≈ 291 µM) in test [7]; 1.95 µg/mL (≈ 4.54 µM) in test [8].

For `Cc1ccc(C(CC(=O)CC(c2ccc(C)cc2)S(=O)(=O)c2ccccc2)S(=O)(=O)c2ccccc2)cc1` (stereo not drawn), the MIC in test [3] was determined as 31.2 µg/mL (≈ 57.2 µM); in test [4], 62.5 µg/mL (≈ 114 µM); in test [5] it was 31.2 µg/mL (≈ 57.2 µM); in test [6], 62.5 µg/mL (≈ 114 µM); in test [7], 62.5 µg/mL (≈ 114 µM); in test [8], 1.95 µg/mL (≈ 3.57 µM).

Turning to `O=C(CC(c1ccc(Cl)cc1)S(=O)(=O)c1ccccc1)c1ccc(Cl)cc1` (stereo not drawn), the minimum inhibitory concentration (MIC) in test [3] came to 15.6 µg/mL (≈ 37.2 µM); in test [4] it was 15.6 µg/mL (≈ 37.2 µM); in test [5], 125 µg/mL (≈ 298 µM); in test [6], 125 µg/mL (≈ 298 µM); in test [7], 250 µg/mL (≈ 596 µM); in test [8], 31.2 µg/mL (≈ 74.5 µM).

With `C[C@@H]1[C@H](O)[C@@H](C)/C=C/C=C/C=C/C=C/C=C/C=C/C=C/[C@H](O[C@@H]2O[C@H](C)[C@@H](O)[C@H](N)[C@@H]2O)C[C@@H]2O[C@](O)(C[C@@H](O)C[C@@H](O)[C@H](O)CC[C@@H](O)C[C@@H](O)CC(=O)O[C@H]1C)C[C@H](O)[C@H]2C(=O)O` [AMPHOTERICIN B], the minimum inhibitory concentration (MIC) worked out at 500 µg/mL (≈ 541 µM) in test [1] and 15.6 µg/mL (≈ 16.9 µM) in test [2].

For the molecule `O=C(CC(c1ccccc1)S(=O)(=O)c1ccccc1)c1ccc(Br)cc1` (stereo not drawn), the MIC in test [3] turned out to be 62.5 µg/mL (≈ 146 µM); in test [4] it was 62.5 µg/mL (≈ 146 µM); in test [5] it was 250 µg/mL (≈ 582 µM); in test [6], 62.5 µg/mL (≈ 146 µM); in test [7] it was 125 µg/mL (≈ 291 µM); in test [8], 125 µg/mL (≈ 291 µM).

As for `O=C(CC(c1ccc(Cl)cc1)S(=O)(=O)c1ccccc1)CC(c1ccc(Cl)cc1)S(=O)(=O)c1ccccc1` (stereo not drawn), the MIC in test [3] was 125 µg/mL (≈ 213 µM); in test [4], 31.2 µg/mL (≈ 53.2 µM); in test [5] it was 15.6 µg/mL (≈ 26.6 µM); in test [6] it was 250 µg/mL (≈ 425 µM); in test [7], 250 µg/mL (≈ 425 µM); in test [8], 1.95 µg/mL (≈ 3.32 µM).

Regarding `COc1ccc(C(CC(=O)c2ccc(Br)cc2)S(=O)(=O)c2ccccc2)cc1OC` (stereo not drawn), the MIC stood at 15.6 µg/mL (≈ 31.9 µM) in test [3]; 62.5 µg/mL (≈ 128 µM) in test [4]; 1.95 µg/mL (≈ 3.98 µM) in test [5]; 62.5 µg/mL (≈ 128 µM) in test [6]; 62.5 µg/mL (≈ 128 µM) in test [7]; 15.6 µg/mL (≈ 31.9 µM) in test [8].

With `O=C(CC(c1ccccc1)S(=O)(=O)c1ccccc1)CC(c1ccccc1)S(=O)(=O)c1ccccc1` (stereo not drawn), the MIC in test [3] stood at 125 µg/mL (≈ 241 µM); in test [4] it was 125 µg/mL (≈ 241 µM); in test [5], 250 µg/mL (≈ 482 µM); in test [6], 62.5 µg/mL (≈ 121 µM); in test [7] it was 62.5 µg/mL (≈ 121 µM); in test [8], 250 µg/mL (≈ 482 µM).

Values taken from ChEMBL document CHEMBL2311466, “Synthesis and antibacterial and antifungal evaluation of some chalcone based sulfones and bisulfones” (2013).
